Measured values as given in publication PMC8742645 (Clinical and Translational Science, 2021).
Values joined by “and” are separate entries in the source; they are usually repeats but may differ in a detail not shown here. Equal values may be shown once. Read-outs that look alike come from different tables or passages of the source. Marks after values point to notes of the source that are not given here.

Columns and labels:
Caco-2 cells = assay: Caco-2 permeability of remibrutinib; assay type: in vitro ADME; conditions: Caco-2, passive
In short: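 Human Caco-2 cell system, also used to test the compound as a substrate of ATP-binding cassette efflux transporters (P-gp). Passive apparent permeability (Papp, cm/s) was taken from these experiments to predict the fraction absorbed (Fa) in the PBPK model.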

P-gp = P-gp (Homo sapiens, UniProt P08183); assay: Efflux transporter substrate assessment in Caco-2 cells; assay type: in vitro ADME
[1] = system: hepatic uptake transporters; assay: Cellular uptake in suspensions of cryo-preserved human hepatocytes; assay type: in vitro ADME; conditions: suspended human hepatocytes
human liver microsomes = assay: Oxidative metabolism kinetics in pooled HLM; assay type: in vitro ADME
CYP3A4 = CYP3A4 (Homo sapiens, UniProt P08684); assay type: in vitro ADME
CYP2C19 = CYP2C19 (Homo sapiens, UniProt P33261); assay: Recombinant human CYP enzyme kinetics; assay type: in vitro ADME
CYP3A5 = CYP3A5 (Homo sapiens, UniProt P20815); assay: Recombinant human CYP enzyme kinetics; assay type: in vitro ADME
CYP2B6 = target: T1, CYP2B6 (Homo sapiens, UniProt P20813); assay: Recombinant human CYP enzyme kinetics; assay type: in vitro ADME
T1 sequence (P20813 1-491): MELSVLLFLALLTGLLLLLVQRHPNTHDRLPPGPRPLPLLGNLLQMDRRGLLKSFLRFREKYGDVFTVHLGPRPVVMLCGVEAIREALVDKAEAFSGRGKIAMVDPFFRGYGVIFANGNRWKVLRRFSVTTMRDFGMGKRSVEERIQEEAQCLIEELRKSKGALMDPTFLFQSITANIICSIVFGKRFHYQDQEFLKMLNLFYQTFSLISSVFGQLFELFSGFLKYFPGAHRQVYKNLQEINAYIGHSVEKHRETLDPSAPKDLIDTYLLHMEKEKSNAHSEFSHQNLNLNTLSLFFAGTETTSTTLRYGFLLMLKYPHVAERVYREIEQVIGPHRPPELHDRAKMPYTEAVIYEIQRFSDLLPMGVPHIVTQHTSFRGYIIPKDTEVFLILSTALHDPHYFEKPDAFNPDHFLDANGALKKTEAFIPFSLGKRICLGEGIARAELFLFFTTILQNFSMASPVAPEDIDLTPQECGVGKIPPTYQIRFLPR

CYP3A4/5 = assay: Correlation analysis with HLM from 16 individual donors; assay type: in vitro ADME, human
[2] = assay type: in vivo, human; conditions: for Vd: 100 µg; for half-life / Tmax: whole blood; for half-life: t 1/2, arithmetic mean; for Tmax: po
In short: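 Healthy adults, open-label single-sequence three-period crossover. Oral doses: 50 mg alone (day 3, 1 h after 240 ml 10% glucose), 20 mg 1 h after 240 ml grapefruit juice, and 20 mg 1 h after the second ritonavir 100 mg dose. Stable-isotope-labelled i.v. microtracer 100 µg given 2 h post-oral in periods 1 and 3. Blood measured by LC-MS/MS; dose-normalised; mixed-ANOVA geometric mean ratios.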

[3] = Clinical DDI study: safety; assay type: in vivo, human
[4] = Single and multiple ascending dose study, observed PK; assay type: in vivo, human
[5] = DDI trial with CYP450 enzyme substrate cocktail, steady state; ref unpublished data, Schiller, Huth, Schuhler, Drollmann, Kaul, Woessner, et al. 2021; cited from earlier work
[6] = rat in vivo; ref data on file, Novartis; cited from earlier work
[7] = i.v., Period 1 remibrutinib alone day 3, Geo-mean (%CV)
[8] = i.v., Period 3 remibrutinib + ritonavir, Geo-mean (%CV)
[9] = oral, Period 1 alone 50 mg Day 3, Mean (SD)
[10] = oral, Period 2 20 mg + GFJ Day 5, Mean (SD)
[11] = oral, Period 3 20 mg + RTV Day 7, Mean (SD)
[12] = p.o., Period 1 remibrutinib alone, adjusted Geo-mean, 90% CI
[13] = p.o., Period 2 remibrutinib + grapefruit juice, adjusted Geo-mean, 90% CI
[14] = p.o., Period 3 remibrutinib + ritonavir, adjusted Geo-mean, 90% CI
[15] = p.o., grapefruit juice vs alone, Geo mean ratio, 90% CI
[16] = p.o., ritonavir vs alone, Geo-mean ratio, 90% CI

CYP3A4, sequence (P08684 whole entry): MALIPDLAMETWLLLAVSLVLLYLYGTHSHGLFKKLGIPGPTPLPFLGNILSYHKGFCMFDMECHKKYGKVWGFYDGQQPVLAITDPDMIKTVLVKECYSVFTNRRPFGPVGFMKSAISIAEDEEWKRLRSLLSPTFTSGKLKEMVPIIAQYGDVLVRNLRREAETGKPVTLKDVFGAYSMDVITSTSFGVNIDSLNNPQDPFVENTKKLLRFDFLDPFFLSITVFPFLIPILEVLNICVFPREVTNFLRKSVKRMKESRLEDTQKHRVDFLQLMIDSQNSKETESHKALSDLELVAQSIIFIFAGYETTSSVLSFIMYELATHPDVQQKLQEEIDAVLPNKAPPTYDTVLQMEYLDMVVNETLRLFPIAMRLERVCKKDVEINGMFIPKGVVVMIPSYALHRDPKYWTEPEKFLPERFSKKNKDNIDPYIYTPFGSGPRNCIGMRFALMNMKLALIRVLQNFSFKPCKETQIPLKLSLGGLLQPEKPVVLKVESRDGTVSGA
CYP3A5, sequence (P20815 whole entry): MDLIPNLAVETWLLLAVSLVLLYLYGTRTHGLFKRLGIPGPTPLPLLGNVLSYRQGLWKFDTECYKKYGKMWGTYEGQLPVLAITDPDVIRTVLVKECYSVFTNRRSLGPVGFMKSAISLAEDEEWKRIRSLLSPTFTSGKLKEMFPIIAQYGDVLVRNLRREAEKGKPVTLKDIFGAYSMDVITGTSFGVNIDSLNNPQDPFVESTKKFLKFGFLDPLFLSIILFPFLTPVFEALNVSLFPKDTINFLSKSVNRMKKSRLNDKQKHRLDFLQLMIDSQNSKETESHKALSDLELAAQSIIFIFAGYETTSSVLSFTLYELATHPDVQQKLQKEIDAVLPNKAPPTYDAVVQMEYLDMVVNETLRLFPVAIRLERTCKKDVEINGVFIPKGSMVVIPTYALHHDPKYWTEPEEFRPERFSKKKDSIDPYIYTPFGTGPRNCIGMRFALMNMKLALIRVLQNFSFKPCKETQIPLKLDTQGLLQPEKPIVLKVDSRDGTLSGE
P-gp, sequence (P08183 whole entry): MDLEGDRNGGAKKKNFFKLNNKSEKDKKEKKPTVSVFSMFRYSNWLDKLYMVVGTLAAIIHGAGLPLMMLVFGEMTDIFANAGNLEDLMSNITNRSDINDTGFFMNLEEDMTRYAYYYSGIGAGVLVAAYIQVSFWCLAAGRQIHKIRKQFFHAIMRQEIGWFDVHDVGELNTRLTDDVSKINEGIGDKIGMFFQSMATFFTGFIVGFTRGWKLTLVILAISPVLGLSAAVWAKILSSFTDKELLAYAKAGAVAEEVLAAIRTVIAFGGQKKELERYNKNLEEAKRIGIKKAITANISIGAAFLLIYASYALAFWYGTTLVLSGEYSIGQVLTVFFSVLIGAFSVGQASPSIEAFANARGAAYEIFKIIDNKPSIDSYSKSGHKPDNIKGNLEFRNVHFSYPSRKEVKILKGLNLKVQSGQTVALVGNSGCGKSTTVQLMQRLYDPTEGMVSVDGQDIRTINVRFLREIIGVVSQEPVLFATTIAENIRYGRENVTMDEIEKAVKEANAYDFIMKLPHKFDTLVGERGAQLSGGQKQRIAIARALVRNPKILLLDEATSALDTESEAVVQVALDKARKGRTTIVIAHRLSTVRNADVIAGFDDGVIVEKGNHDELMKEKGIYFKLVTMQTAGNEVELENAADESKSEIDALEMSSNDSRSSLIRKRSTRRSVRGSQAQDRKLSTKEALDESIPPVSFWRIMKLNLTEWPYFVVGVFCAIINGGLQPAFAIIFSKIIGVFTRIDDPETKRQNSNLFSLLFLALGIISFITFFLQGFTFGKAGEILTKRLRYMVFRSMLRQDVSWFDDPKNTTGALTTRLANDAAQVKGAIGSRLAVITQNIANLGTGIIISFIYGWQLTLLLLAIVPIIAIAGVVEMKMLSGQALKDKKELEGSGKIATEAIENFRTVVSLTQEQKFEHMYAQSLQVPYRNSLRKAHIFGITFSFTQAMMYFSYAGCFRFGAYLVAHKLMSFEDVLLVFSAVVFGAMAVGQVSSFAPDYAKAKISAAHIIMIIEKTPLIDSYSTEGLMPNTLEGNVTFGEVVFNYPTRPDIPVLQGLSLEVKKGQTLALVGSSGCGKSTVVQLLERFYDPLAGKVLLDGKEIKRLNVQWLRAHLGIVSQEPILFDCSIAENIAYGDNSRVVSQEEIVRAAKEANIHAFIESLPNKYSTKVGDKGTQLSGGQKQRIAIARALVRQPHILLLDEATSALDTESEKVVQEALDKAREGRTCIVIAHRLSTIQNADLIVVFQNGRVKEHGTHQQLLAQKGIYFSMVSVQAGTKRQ
CYP2C19, sequence (P33261 whole entry): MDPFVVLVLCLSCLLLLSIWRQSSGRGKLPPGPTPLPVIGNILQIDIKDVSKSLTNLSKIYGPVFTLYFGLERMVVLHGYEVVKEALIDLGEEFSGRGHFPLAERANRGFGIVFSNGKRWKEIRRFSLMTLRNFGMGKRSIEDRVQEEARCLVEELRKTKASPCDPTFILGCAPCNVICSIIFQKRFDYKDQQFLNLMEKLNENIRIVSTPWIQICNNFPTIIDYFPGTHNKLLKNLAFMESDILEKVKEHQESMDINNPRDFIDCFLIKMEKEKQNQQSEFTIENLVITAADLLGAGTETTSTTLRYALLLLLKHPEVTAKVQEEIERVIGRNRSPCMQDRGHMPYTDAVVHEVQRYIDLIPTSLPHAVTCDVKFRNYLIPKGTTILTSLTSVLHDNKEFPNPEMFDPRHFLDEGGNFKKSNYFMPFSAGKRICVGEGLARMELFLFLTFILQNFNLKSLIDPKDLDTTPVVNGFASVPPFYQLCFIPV

## C=CC(=O)N(C)CCOc1c(N)ncnc1-c1cc(F)cc(NC(=O)c2ccc(C3CC3)cc2F)c1C [remibrutinib]
Caco-2 cells
  passive permeability (Papp): 16.5 10^-6 cm/s
P-gp
  P-gp substrate: identified as a P‐gp substrate
[1]
  uptake clearance with inhibitors of hepatic uptake transporters: not affected
Human liver microsomes
  apparent intrinsic affinity (Kmapp): 5.43 µM
  maximal rate of metabolism (Vmax): 560.7 pmol/min/mg protein
CYP3A4; CYP3A4
  Vmax: 16.3 pmol/min/pmol CYP
CYP3A4; read-out: Km,u, CYP3A4, unbound
  Km: 1.51 µM
CYP2C19
  fm,CYP (contribution to oxidative hepatic metabolism): 1%
CYP3A5
  fm,CYP (contribution to oxidative hepatic metabolism): 0.8%
CYP2B6
  fm,CYP (contribution to oxidative hepatic metabolism): 0.3%
CYP3A4/5; midazolam
  correlation of metabolism rate with CYP3A4/5 activity, R: 0.989
CYP3A4/5; testosterone
  correlation of metabolism rate with CYP3A4/5 activity, R: 0.986
[2]; Observed mean
  F (absolute bioavailability): 33.8 ± 11.5%
[2]; Observed mean, bioavailability in the presence of ritonavir
  F inhibited: 80.9% and 80.9 ± 11.5%
[2]; Observed mean, from grapefruit juice AUC ratio
  Fg: 78.9% and 78.9 ± 15.6%
[2]; Observed, calculated Fa = F/Fg/Fh
  Fa: 86.9% and 86.9^e %
[2]; Observed, calculated Fh = AUCratio,iv/(AUCratio,po * Fg), ritonavir DDI study
  Fh: 49.3^d %
[2]; Observed, from i.v. exposure increase with ritonavir
  fm (CYP3A4): 40%
[2]; calculated
  CYP3A4-mediated hepatic first-pass metabolism (100%-Fh): 50.7%
[2]; calculated / clinically determined values
  product of Fg and Fh: 39%
[2]; human, blood, intravenous
  Vd: 0.81 ± 0.22 L/kg
[2]; human, blood, iv
  Vd: 63.1 L
[2]; human, blood, iv, 0.1 mg
  clearance: 1170 mL/min
[2]; human, in vivo
  systemic CL as share of hepatic blood flow (87 L/h): ~ 80%
[2]; human, oral, 50 mg, remibrutinib alone
  half-life: 6.58 h
[2]; human, oral, with RTV
  half-life: 12.1 h
[2]; human, oral, with grapefruit juice
  half-life: 7.13 h
[2]; human, 50 mg, median, remibrutinib alone
  Tmax: 1 h
[2]; human, 50 mg, minimum-maximum, remibrutinib alone
  Tmax: 0.5 to 2.5 h
[2]; human, median, with RTV
  Tmax: 0.72 h
[2]; human, median, with grapefruit juice
  Tmax: 0.73 h
[2]; human, minimum-maximum, with RTV
  Tmax: 0.5 to 1.5 h
[2]; human, minimum-maximum, with grapefruit juice
  Tmax: 0.5 to 2 h
[2]; [7]
  AUC0-24 h norm by dose: 14.2 (21.8%) h*ng/ml/mg
  AUCinf norm by dose: 14.5 (17.9%) h*ng/ml/mg
  AUClast norm by dose: 13.9 (22.3%) h*ng/ml/mg
[2]; [8]
  AUC0-24 h norm by dose: 23.8 (31.0%) h*ng/ml/mg
  AUCinf norm by dose: 24.8 (33.3%) h*ng/ml/mg
  AUClast norm by dose: 23.5 (31.0%) h*ng/ml/mg
[2]; i.v., ritonavir vs alone
  AUC0-24 h norm by dose, Ratio period 3 / period 1: 1.67
  AUCinf norm by dose, Ratio period 3 / period 1: 1.70
  AUClast norm by dose, Ratio period 3 / period 1: 1.68
  Cmax norm by dose, Ratio period 3 / period 1: 0.89
[2]; [9]
  AUC0-24 h norm by dose: 4.89 ng·h/mL/mg
  Cmax norm by dose: 2.77 ng/mL/mg
[2]; [10]
  AUC0-24 h norm by dose: 6.28 ng·h/mL/mg
  Cmax norm by dose: 3.27 ng/mL/mg
[2]; [11]
  AUC0-24 h norm by dose: 20.3 ng·h/mL/mg
  Cmax norm by dose: 9.00 ng/mL/mg
[2]; [12]
  AUC0-24 h norm by dose: 4.49 (3.83, 5.26) h*ng/ml/mg
  AUCinf norm by dose: 4.66 (3.92, 5.54) h*ng/ml/mg
  AUClast norm by dose: 4.37 (3.73, 5.13) h*ng/ml/mg
  Cmax norm by dose: 2.45 (1.99, 3.02) ng/ml/mg
[2]; [13]
  AUC0-24 h norm by dose: 5.80 (4.95, 6.80) h*ng/ml/mg
  AUCinf norm by dose: 5.98 (4.97, 7.19) h*ng/ml/mg
  AUClast norm by dose: 5.80 (4.93, 6.81) h*ng/ml/mg
  Cmax norm by dose: 3.03 (2.45, 3.75) ng/ml/mg
[2]; [14]
  AUC0-24 h norm by dose: 19.2 (16.4, 22.5) h*ng/ml/mg
  AUCinf norm by dose: 20.1 (16.9, 23.8) h*ng/ml/mg
  AUClast norm by dose: 19.7 (16.7, 23.1) h*ng/ml/mg
  Cmax norm by dose: 8.15 (6.59, 10.1) ng/ml/mg
[2]; [15]
  AUCinf norm by dose, Ratio period 2 / period 1: 1.28 (1.09, 1.51)
  AUClast norm by dose, Ratio period 2 / period 1: 1.33 (1.19, 1.47)
[2]; [16]
  AUCinf norm by dose, Ratio period 3 / period 1: 4.31 (3.76, 4.94)
  AUClast norm by dose, Ratio period 3 / period 1: 4.50 (4.05, 4.99)
[3]; alone, with grapefruit juice, or with RTV, healthy participants
  tolerability: well‐tolerated
[3]; during the trial
  SAEs, deaths, high-grade AEs: No SAEs, deaths, or AEs of high‐grade severity
[3]; except isolated AE of mildly increased white blood cell count in one participant
  clinical laboratory evaluations, vital signs, ECG: no clinically relevant changes
[3]; occurring in 5 [29.4%] participants
  AEs rated grade 1 of all AEs: 13/14
[4]; declining over dose range 10-600 mg (TMDD effect)
  AUC ratio day 12 to day 1: 4.86 to 1.14
[4]; humans
  fractional contribution of renal excretion to elimination: about 1.8%
[5]
  observed AUCtau: 916 ng·h/mL
  observed Cmax: 334 ng/mL
[6]
  excretion of unchanged remibrutinib into the bile: 0.4 % of the dose
